Compound activity deposited in PubChem by Johns Hopkins Ion Channel Center.
MrgX1 antag: antagonists of human MrgX1 receptor, primary screen, HEK293 cells, Fluo-4 calcium flux; B-score at 10 µM; Mas-related G-protein coupled receptor member X1 (Homo sapiens), Q96LB2; BAM8-22 antagonism; hits give low values; 310,000 tested, 1.3% active;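 active = calcium-response B-score plate-corrected more than 3 library SD below zero, starting fluorescence within 5 deviations, no agonist response on first addition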;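 note: peak minus trough fluorescence over baseline after final BAM8-22 challenge near maximal dose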
Target sequence (Q96LB2 whole entry, looked up): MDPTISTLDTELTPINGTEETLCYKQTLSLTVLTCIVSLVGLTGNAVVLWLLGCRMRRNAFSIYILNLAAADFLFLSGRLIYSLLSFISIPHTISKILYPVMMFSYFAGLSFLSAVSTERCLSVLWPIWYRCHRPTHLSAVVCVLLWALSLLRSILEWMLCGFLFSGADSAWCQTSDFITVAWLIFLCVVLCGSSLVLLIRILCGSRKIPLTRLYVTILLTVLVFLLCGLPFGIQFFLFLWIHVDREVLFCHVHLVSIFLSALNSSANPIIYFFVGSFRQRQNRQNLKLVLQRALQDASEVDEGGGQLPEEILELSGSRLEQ
RGS4 inh: RGS4 inhibitors, primary screen, cell-based, HEK293 M3R inducible RGS4, calcium flux | Regulator of G-protein signaling 4 (Homo sapiens), P49798 | Fluo-4 calcium flux; hits give high values; triggered by carbachol at its EC20 | B-score at 10 µM | 310,000 tested, 0.45% active | AID 463165, 2010;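 active = B-score, a plate-corrected calcium signal, over three deviations above library mean, with baseline fluorescence within five deviations of library mean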;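 note: RGS4 expression induced by doxycycline in cells with stable M3 receptor; B-score is computed from the integrated fluorescence ratio over baseline after carbachol; higher B-score means a larger calcium signal and so more RGS4 inhibition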
Target sequence (P49798 whole entry, looked up): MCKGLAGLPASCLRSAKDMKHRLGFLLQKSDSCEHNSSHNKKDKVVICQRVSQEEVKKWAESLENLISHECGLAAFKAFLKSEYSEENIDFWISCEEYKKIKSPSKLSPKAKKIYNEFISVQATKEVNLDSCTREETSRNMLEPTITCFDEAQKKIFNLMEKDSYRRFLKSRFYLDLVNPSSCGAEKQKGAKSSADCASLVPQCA
MrgX1 ag: agonists of human MrgX1 receptor, primary screen, HEK293 cells, Fluo-4 calcium flux. Mas-related G-protein coupled receptor member X1 (Homo sapiens), Q96LB2. Fluo-4 calcium fluorescence, agonist mode; hits give high values. B-score at 10 µM. 310,000 tested, 0.44% active;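 active = calcium response B-score plate-corrected fluorescence ratio at least 3 library SD, with starting fluorescence B-score inside 5 SD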
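Test system: HEK293 cells stably expressing human MrgX1 receptor; Input: fifteen thousand cells per well; Dosing: compound delivered in addition one of three; Schedule: overnight seeding, then 1 h dark dye loading; Technique: Fluo-4 NW calcium fluorescence; Measure: B-scored fluorescence response ratio; Controls: positive and negative controls per plate.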
MrgX1 PAM: positive allosteric modulators of MrgX1, primary screen, HEK293 cells, Fluo-4 calcium flux; AID 588675, 2011; 310,000 tested, 0.63% active; FDSS; hits give high values; B-score at 10 µM;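 active = plate-corrected calcium response at least 3 library SD above typical, normal starting fluorescence, not activating the receptor alone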;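 note: compound read alongside a low EC10 to EC30 dose of BAM8-22 agonist; peak minus trough fluorescence over baseline measured at the second addition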
RGS4 pot: RGS4 potentiators or activators, primary screen, cell-based, HEK293 M3R inducible RGS4, calcium flux; carbachol calcium flux Fluo4; hits give low values; B-score at 10 µM; 310,000 tested, 0.92% active;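 active = B-score of the integrated calcium signal more than 4 SD below the library mean, with starting fluorescence not abnormally high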;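 note: negative B-score means reduced calcium response which marks RGS4 activation or potentiation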
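Also added: carbachol at ECmax as muscarinic agonist stimulus; Assay system: HEK293 cells with stable M3R and inducible RGS4; Timing: overnight RGS4 induction, 30 min dye load 37 °C, 20 min compound RT; Measured by: Fluo4-AM (2 µM) calcium-flux fluorescence, kinetic read.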
MrgX1 antag conf: MrgX1 receptor antagonists, duplicate retest, confirmation, HEK293 cells, Fluo-4 calcium flux; shares compounds with MrgX1 antag; BAM8-22 calcium flux; hits give low values; remaining BAM8-22 calcium response % of control (hits give low values), % at 10 µM; 2,300 tested, 19% active; AID 602420, 2012;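 active = remaining agonist calcium response no higher than 100% minus 3 SD of agonist-only control wells, with starting fluorescence near control levels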;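 note: agonist BAM8-22 given at a near maximal EC90 to ECmax level; peak minus minimum fluorescence divided by baseline after agonist addition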
HEK293 Ca flux: nonspecific calcium signal in parental HEK293, confirmation, counter-screen for MrgX1 antagonist project, parental HEK293 cells, Fluo-4 calcium flux | 4,000 tested, 2% active | fluorescence ratio F(max-min)/F0 at 10 µM | shares compounds with MrgX1 antag | Fluo-4 calcium fluorescence, FDSS;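 active = duplicate-averaged calcium fluorescence ratio at least three times the standard deviation of buffer wells, a nonspecific response in parental cells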
HEK293 Ca counter: calcium response in parental HEK293 cells, primary screen, counter-screen for MrgX1 allosteric activator project, cell-based, Fluo-4 calcium flux, duplicate. Fluo-4 fluorescence ratio; hits give high values. fluorescence ratio F(max-min)/F0 at 10 µM. shares compounds with MrgX1 antag. 4,000 tested, 0.4% active;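 active = calcium fluorescence ratio, averaged over duplicates, at least 3 SD of the buffer-well ratio, meaning a nonspecific response in receptor-free cells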;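 note: untransfected parental HEK293 lacking MrgX1 used as counterscreen for MrgX1 allosteric activators; fluorescence change taken during the second addition on a kinetic imager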
HEK293 Ca cntr2: calcium response in parental HEK293 cells, primary screen, counter-screen for MrgX1 agonist project, cell-based, Fluo-4 calcium flux, duplicate, agonist mode. shares compounds with MrgX1 antag. Fluo-4 calcium fluorescence (FDSS); hits give high values. fluorescence ratio F(max-min)/F0 at 10 µM. 4,000 tested, 8.7% active. AID 624115, 2012;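 active = calcium fluorescence ratio at least three times the spread of buffer wells, meaning a non-specific response in parental cells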
The depositor's hits bear a star; i = inactive; x = no result given. Rows were chosen to be rich in hits. Some 3.5% of all compounds tested hit in one or more screens of this group.

SMILES	MrgX1 antag	RGS4 inh	MrgX1 ag	MrgX1 PAM	RGS4 pot	MrgX1 antag conf	HEK293 Ca flux	HEK293 Ca counter	HEK293 Ca cntr2
Cc1ccc(-c2nn(C)c(=O)c3ccccc23)cc1CN1CCCCC1	i	i	i	i	i	x	x	x	x
CCSC1=C(C#N)C(c2ccc(C)o2)CC(=O)N1 (centres undefined)	i	i	i	i	i	x	x	x	x
COc1cc2c(cc1OC)N1C(=O)CC(OCC(=O)O)C3C4CC5(CCN5C(=O)C4=O)C2C31 (centres undefined)	-5.97*	i	i	i	i	i	i	i	i
CC1CC(=O)c2cnc(NCc3ccco3)nc2C1 (centres undefined)	-7.24*	i	i	i	i	i	i	i	i
Cc1ccc(S(=O)(=O)N2CCC(C(=O)N3CCC(C(=O)NCc4cccnc4)CC3)CC2)cc1	-6.63*	i	i	i	i	85.1%*	i	i	i
CCOC(=O)c1cnc2c(-c3ccccc3)cnn2c1C	-5.05*	i	i	i	i	i	i	i	i
CC1(C)C2CC[C@]3(C)C(CC=C4[C@@H]5C[C@@](C)(CO)[C@@H](O)C[C@]5(C(=O)O)CC[C@]43C)[C@@]2(C)CC[C@@H]1O (some centres undefined)	i	i	i	i	i	x	x	x	x
CSCCC(NS(=O)(=O)c1ccc2c(c1)oc(=O)n2C)C(=O)NCc1cccs1 (centres undefined)	i	i	i	i	i	x	x	x	x
CCOC(=O)c1sc(N2C(=O)C(O)=C(C(=O)c3ccco3)C2c2ccco2)nc1C (centres undefined)	i	i	i	i	i	x	x	x	x
O=C(NCCc1ccccc1)Nc1cccc(Cl)c1	-7.01*	i	i	i	i	i	i	i	i
CC(C)CCNC(=O)c1cc(-c2ccncc2)nc2ccc(S(=O)(=O)N3CCOCC3)cc12	-8.29*	i	i	i	i	i	i	i	i
COC(=O)c1cccc(S(=O)(=O)N2CCCC2)c1	-5.86*	i	i	i	i	i	i	i	i
CCCn1c(=N)n(CC(=O)c2cccs2)c2ccccc21	-4.65*	i	i	i	i	i	i	i	i
O=C(O)C(NS(=O)(=O)c1ccc(F)cc1)c1ccccc1 (centres undefined)	i	i	i	i	i	x	x	x	x
O=C(CNC(=O)c1ccc(Cl)cc1)N/N=C/c1cccnc1	i	i	i	i	i	x	x	x	x
CCOc1ccc(S(=O)(=O)Nc2ccc(S(=O)(=O)N3CCCCC3)cc2)cc1	-5.33*	i	i	i	i	i	i	i	i
CN(C)CCN1CC(O)=C(c2nc3ccccc3s2)C1=N	-5.67*	i	i	i	i	i	i	i	i
O=C(NCc1cccnc1)/C(=C/c1ccco1)NC(=O)c1ccccc1	i	i	i	i	i	x	x	x	x
Cc1ccc(-n2ccnc(SCC(=O)NCCc3ccccc3)c2=O)cc1F	-4.62*	i	i	i	i	i	i	i	i
Cc1c(C(=O)Nc2ccc3c(c2)OCO3)sc2ncn(CC(=O)N3CC(C)CC(C)C3)c(=O)c12 (centres undefined)	-6.48*	i	i	i	i	83.3%*	i	i	i
CN(Cc1cnccn1)Cc1nc(Cc2ccccc2Cl)no1	i	i	i	i	i	x	x	x	x
c1ccc(COc2ccc(OCCn3cncn3)cc2)cc1	-5.95*	i	i	i	i	i	i	i	i
O=C(CSc1nnnn1-c1cccc2c1CCCC2)NC1CCCC1	-4.54*	i	i	i	i	i	i	i	i
Cc1cccc(C)c1NC(=S)N(CCCN1CCOCC1)Cc1cccnc1	-4.89*	i	i	i	i	i	i	i	i
COc1ccc(Br)cc1CNCC1CCCO1 (centres undefined)	i	i	i	i	i	x	x	x	x
SMILES	MrgX1 antag	RGS4 inh	MrgX1 ag	MrgX1 PAM	RGS4 pot	MrgX1 antag conf	HEK293 Ca flux	HEK293 Ca counter	HEK293 Ca cntr2
O=C(O)c1cc(NC(=O)c2ccc3c(c2)C(=O)N(Cc2ccccc2)C3=O)cc(C(=O)O)c1	i	i	i	i	i	x	x	x	x
COc1cc2nc(N(CCN(C)C)C(=O)c3ccc4ccccc4c3)sc2cc1OC	i	i	i	i	i	x	x	x	x
Cc1cc2c(cc1S(=O)(=O)CCC(=O)NCCc1ccccc1)OCC(=O)N2	i	i	i	i	i	x	x	x	x
CC12COC3(C(=O)Nc4cccnc4)CC1CCC32C (centres undefined)	i	i	i	i	i	x	x	x	x
O=C(c1cnn2c(C(F)F)cc(-c3ccccc3)nc12)N1CCc2ccccc21	-4.73*	i	i	i	i	i	i	i	i
O=C(NC1CCCC1)C(c1ccc(Cl)cc1)N1CCc2ccccc21 (centres undefined)	-4.8*	i	i	i	i	i	i	i	i
CC(C)N(C)S(=O)(=O)c1ccc(Cl)c(C(=O)O)c1	i	i	i	i	i	x	x	x	x
Cc1ccc(C(NC(=O)N2CCOCC2)C(Cl)(Cl)Cl)cc1F (centres undefined)	-5.34*	i	i	i	i	80.9%*	i	i	i
Cc1ccc(C2=CC(c3ccc(C)cc3)n3ncnc3N2)cc1 (centres undefined)	i	i	i	i	i	x	x	x	x
OC(COCc1ccccc1)CN1CCCCC1 (centres undefined)	i	i	i	i	i	x	x	x	x
CCN1C(=NCc2ccco2)N[C@@H](c2cccc(F)c2)C(C(=O)OC)=C1C	i	i	i	i	i	x	x	x	x
O=C1c2ccccc2OC2(C=Cc3ccccc3O2)N1Cc1ccccc1 (centres undefined)	-4.97*	i	i	i	i	i	i	i	i
O=C(NCCN1CCN(C(=O)Nc2ccccc2)CC1)Nc1ccccc1	-6.1*	i	i	i	i	i	i	i	i
